# Tested on: RAW264.7
# Test: Inhibition of LPS-induced NO production in mouse RAW264.7 cells by Griess assay
# Format: functional, cell-based
# In short: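 RAW 264.7 mouse macrophages were seeded at 1 × 10^5 cells/well and left to adhere 2 h at 37 °C in 5% CO2. Nitrite accumulated in the supernatant was measured with Griess reagent, and IC50 values were derived. Hydrocortisone served as positive control.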
row,IC50 [µM],SMILES
1,48.6,CC(C)=C1C[C@@H]2O[C@H](CC[C@]2(C)O)/C(C)=C/C1=O
2,77.9,CC1=CC(=O)C[C@@H]2[C@H]1CC[C@@]2(C)O
3,78.7,CC(=O)C(C[C@@H]1[C@H](C(C)=O)CC[C@]1(C)O)=C(C)C
4,79.8,CC1=CC(=O)[C@@H]2C[C@@H]3[C@@](C)(O)CC[C@]13OC2(C)C
5,78.2,C/C1=C\[C@H](O)C[C@]2(C)O[C@H]2C(=O)c2c(C)coc2C1
6,89.2,CC(C)=C1C[C@]2(O)[C@@H](C)CC[C@@H]2[C@@](C)(O)CC1=O
7,87.6,CC(C)=C1C[C@@]23O[C@]1(O)C[C@@](C)(O)[C@H]2CC[C@H]3C
8,92.4,CC(C)=C1C[C@]2(O)[C@@H](CC[C@@H]2C)[C@@](C)(O)CC1=O
9,66.5,C=C(C)[C@H]1CC[C@](C)(O)[C@H]1CC(C(=O)O)=C(C)C
10,8.5,CC1=C2C[C@H]3[C@@](C)(O)CC[C@@]34O[C@@]2(C[C@@]4(C)O)OC1=O
11,7.6,CC1=C2C[C@H]3[C@@](C)(O)CC[C@@]34O[C@@]2(C[C@]4(C)O)OC1=O
12,51.4,C[C@]12CCC(=O)C=C1CC[C@@H]1[C@@H]2[C@@H](O)C[C@@]2(C)[C@H]1CC[C@]2(O)C(=O)CO [HYDROCORTISONE]
13,68.4,C=C(C)[C@@H]1CC[C@](C)(O)[C@H]1CC(C(=O)O)=C(C)C
14,47.7,Cc1coc2c1C(=O)[C@]1(O)[C@@H](C)CC[C@H]1C(CO)=C2

# Tested on: RAW264.7
# Test: Cytotoxicity against mouse RAW264.7 cells by MTT assay
# Format: cell-based
row,SMILES,Activity
1,CC(C)=C1C[C@@H]2O[C@H](CC[C@]2(C)O)/C(C)=C/C1=O,Non-toxic
2,CC1=CC(=O)C[C@@H]2[C@H]1CC[C@@]2(C)O,Non-toxic
3,CC(=O)C(C[C@@H]1[C@H](C(C)=O)CC[C@]1(C)O)=C(C)C,Non-toxic
4,CC1=CC(=O)[C@@H]2C[C@@H]3[C@@](C)(O)CC[C@]13OC2(C)C,Non-toxic
5,C/C1=C\[C@H](O)C[C@]2(C)O[C@H]2C(=O)c2c(C)coc2C1,Non-toxic
6,CC(C)=C1C[C@]2(O)[C@@H](C)CC[C@@H]2[C@@](C)(O)CC1=O,Non-toxic
7,CC(C)=C1C[C@@]23O[C@]1(O)C[C@@](C)(O)[C@H]2CC[C@H]3C,Non-toxic
8,CC(C)=C1C[C@]2(O)[C@@H](CC[C@@H]2C)[C@@](C)(O)CC1=O,Non-toxic
9,C=C(C)[C@H]1CC[C@](C)(O)[C@H]1CC(C(=O)O)=C(C)C,Non-toxic
10,CC1=C2C[C@H]3[C@@](C)(O)CC[C@@]34O[C@@]2(C[C@@]4(C)O)OC1=O,Non-toxic
11,CC1=C2C[C@H]3[C@@](C)(O)CC[C@@]34O[C@@]2(C[C@]4(C)O)OC1=O,Non-toxic
12,C=C(C)[C@@H]1CC[C@](C)(O)[C@H]1CC(C(=O)O)=C(C)C,Non-toxic
13,Cc1coc2c1C(=O)[C@]1(O)[C@@H](C)CC[C@H]1C(CO)=C2,Non-toxic
